Reference: ChEMBL document CHEMBL4041524, “Synthesis and Characterization of a Novel γ-Aminobutyric Acid Type A (GABAA) Receptor Ligand That Combines Outstanding Metabolic Stability, Pharmacokinetics, and Anxiolytic Efficacy” (J Med Chem, 2016)
Calls of active or inactive are those of the source. No cut-off for these calls is given here.

Columns and labels:
Liver [1] = experiment: Metabolic stability in human liver microsomes assessed as compound remaining at 4 uM measured after 30 mins in presence of NADPH by LC-MS/MS analysis; assay type: ADME, microsome; details: 0.5 h
Procedure, shortened: (§1)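 Human, mouse or rat liver microsomes were incubated with compound at 4 μM final for 30 min at 37 °C (n = 1). Percent of parent remaining was quantified by LC-MS/MS.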

Liver [2] = experiment: Metabolic stability in rat liver microsomes assessed as compound remaining at 4 uM measured after 30 mins in presence of NADPH by LC-MS/MS analysis; assay type: ADME, microsome; details: 0.5 h; procedure, shortened: as §1
Mus musculus [3] = experiment: Toxicity in Swiss mouse assessed as change in motor coordination by measuring number of falls from the rotating rod at 30 mg/kg, ip administered 30 mins prior to testing measured for 2 mins by rotarod test relative to control; assay type: organism-based; details: in vivo
Procedure, shortened: (§2)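 The same mice used for marble burying were placed on a rotarod at 4 r.p.m. for 2 min. No fall was scored success, one fall partial, and two falls failure.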

[4] = biological target: T1, GABA-A receptor; alpha-3/beta-3/gamma-2 (Homo sapiens, UniProt P18507+P28472+P34903); experiment: Binding affinity to human GABAA alpha3beta3gamma2 receptor expressed in HEK293 cells assessed as GABA-induced membrane potential change preincubated for 3 mins followed by addition of GABA measured after 3 mins by FLIPR assay; assay type: cell-based
T1 sequence (P18507 whole entry): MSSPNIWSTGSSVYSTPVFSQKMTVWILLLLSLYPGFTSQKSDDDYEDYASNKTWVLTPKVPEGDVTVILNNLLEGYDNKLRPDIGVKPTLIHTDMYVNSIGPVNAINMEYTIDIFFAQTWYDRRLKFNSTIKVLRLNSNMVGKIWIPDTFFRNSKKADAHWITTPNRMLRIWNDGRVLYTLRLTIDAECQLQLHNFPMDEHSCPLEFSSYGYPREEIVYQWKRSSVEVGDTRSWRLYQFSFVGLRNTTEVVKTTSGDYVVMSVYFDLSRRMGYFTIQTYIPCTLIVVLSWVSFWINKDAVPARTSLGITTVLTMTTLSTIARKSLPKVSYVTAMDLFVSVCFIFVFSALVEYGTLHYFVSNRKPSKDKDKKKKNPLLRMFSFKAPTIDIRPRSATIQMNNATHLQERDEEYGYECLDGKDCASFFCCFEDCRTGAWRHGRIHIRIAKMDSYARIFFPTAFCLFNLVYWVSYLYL
T1 sequence (P28472 whole entry): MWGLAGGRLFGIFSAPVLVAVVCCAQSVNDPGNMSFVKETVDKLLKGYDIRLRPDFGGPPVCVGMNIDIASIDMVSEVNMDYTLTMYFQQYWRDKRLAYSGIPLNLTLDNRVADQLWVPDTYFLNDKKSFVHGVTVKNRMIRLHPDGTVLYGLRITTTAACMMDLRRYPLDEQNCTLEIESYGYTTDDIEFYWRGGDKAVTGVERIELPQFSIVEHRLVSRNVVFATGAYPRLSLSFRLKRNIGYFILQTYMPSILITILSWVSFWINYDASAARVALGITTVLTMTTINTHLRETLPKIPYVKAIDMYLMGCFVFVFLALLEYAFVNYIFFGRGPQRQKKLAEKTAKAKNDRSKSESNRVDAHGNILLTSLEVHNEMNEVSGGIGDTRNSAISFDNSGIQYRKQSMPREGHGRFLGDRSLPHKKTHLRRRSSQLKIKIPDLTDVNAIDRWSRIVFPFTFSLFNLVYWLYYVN
T1 sequence (P34903 whole entry): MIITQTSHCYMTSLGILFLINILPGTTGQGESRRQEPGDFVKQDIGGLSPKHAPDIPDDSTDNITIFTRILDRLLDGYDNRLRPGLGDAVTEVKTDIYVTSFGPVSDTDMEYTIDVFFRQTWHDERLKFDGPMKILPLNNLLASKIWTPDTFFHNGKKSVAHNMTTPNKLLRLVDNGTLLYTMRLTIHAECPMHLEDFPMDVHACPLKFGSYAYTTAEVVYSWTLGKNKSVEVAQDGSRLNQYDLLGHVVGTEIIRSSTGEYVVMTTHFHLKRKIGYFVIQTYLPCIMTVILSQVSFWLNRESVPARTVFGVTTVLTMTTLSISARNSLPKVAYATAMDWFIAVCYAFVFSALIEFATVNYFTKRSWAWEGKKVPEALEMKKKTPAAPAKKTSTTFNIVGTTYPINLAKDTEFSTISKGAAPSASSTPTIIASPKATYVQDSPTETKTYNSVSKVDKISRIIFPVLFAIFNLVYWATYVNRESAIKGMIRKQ
Procedure, shortened: (§3)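 Stably transfected HEK293T cells expressing α1β3γ2 (n = 2) or α3β3γ2 (n = 1) GABAARs. Membrane potential was read as fluorescence changes on a FLIPR Tetra, and EC50 was derived.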

Mus musculus [5] = experiment: Anxiolytic-like activity in Swiss Webster mouse marble burying model of anxiety assessed as suppression of marble burying activity at 30 mg/kg, ip administered 30 mins prior to test relative to vehicle-control; assay type: functional, organism-based
Procedure, shortened: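 Male NIH Swiss Webster mice (n = 10) received vehicle or compound at 10 or 30 mg/kg i.p. 30 min before marble burying testing. Sedation-like behaviour was noted by observation. Analysis was ANOVA with Dunnett's test vs vehicle.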

Mus musculus [6] = experiment: Toxicity in Swiss mouse assessed as change in motor coordination by measuring number of falls from the rotating rod at 10 mg/kg, ip administered 30 mins prior to testing measured for 2 mins by rotarod test relative to control; assay type: organism-based; details: in vivo; procedure, shortened: as §2
[7] = biological target: T2, GABA-A receptor; alpha-1/beta-3/gamma-2 (Homo sapiens, UniProt P14867+P18507+P28472); experiment: Binding affinity to human GABAA alpha1beta3gamma2 receptor expressed in HEK293 cells assessed as GABA-induced membrane potential change preincubated for 3 mins followed by addition of GABA measured after 3 mins by FLIPR assay; assay type: cell-based; procedure, shortened: as §3
T2 sequence (P14867 whole entry): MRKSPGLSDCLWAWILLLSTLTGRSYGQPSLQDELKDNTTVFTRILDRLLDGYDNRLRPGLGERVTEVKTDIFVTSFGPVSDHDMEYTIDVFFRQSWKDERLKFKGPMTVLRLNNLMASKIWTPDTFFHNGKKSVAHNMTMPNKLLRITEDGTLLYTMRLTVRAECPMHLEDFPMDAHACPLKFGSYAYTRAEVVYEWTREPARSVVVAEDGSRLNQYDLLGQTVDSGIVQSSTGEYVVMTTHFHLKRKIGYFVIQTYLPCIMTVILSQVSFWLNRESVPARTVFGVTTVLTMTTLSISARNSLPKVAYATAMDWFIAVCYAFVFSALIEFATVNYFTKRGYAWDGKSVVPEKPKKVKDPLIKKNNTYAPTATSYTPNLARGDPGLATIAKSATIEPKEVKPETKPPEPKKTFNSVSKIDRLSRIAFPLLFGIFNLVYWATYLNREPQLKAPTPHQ
T2 sequence (P18507 whole entry): T1 sequence (P18507 whole entry)
T2 sequence (P28472 whole entry): T1 sequence (P28472 whole entry)

Liver [8] = experiment: Metabolic stability in mouse liver microsomes assessed as compound remaining at 4 uM measured after 30 mins in presence of NADPH by LC-MS/MS analysis; assay type: ADME, microsome; details: 0.5 h; procedure, shortened: as §1
[9] = Cytotoxicity against HEK293T cells assessed as viable cells measured after 18 hrs by CellTiter-Glo assay; assay type: cell-based, HEK-293T; details: human, read-out: LD50
Procedure, shortened: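 HEK293T cells were exposed to compound for 18 h (n = 4). Viable cells were quantified with CellTiter-Glo, and LD50 was derived.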

[10] = Drug uptake in Sprague-Dawley rat brain at 10 mg/kg, po measured after 120 mins by LC-MS/MS analysis; assay type: ADME, organism-based; details: read-out: Drug uptake
Procedure, shortened: (§4)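 Sprague-Dawley rats (n = 3 per time point) were given 10 mg/kg p.o. Total plasma concentrations were taken at 15, 30, 60 and 120 min. Brain levels of the dosed ligand and of the carboxylic acid metabolite were taken at 60 or 120 min.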

[11] = Total plasma concentration in Sprague-Dawley rat at 10 mg/kg, po measured after 60 mins by LC-MS/MS analysis; assay type: ADME, organism-based; procedure, shortened: as §4
[12] = Total plasma concentration in Sprague-Dawley rat at 10 mg/kg, po measured after 120 mins by LC-MS/MS analysis; assay type: ADME, organism-based; procedure, shortened: as §4
Brain = experiment: Drug metabolism in Sprague-Dawley rat brain assessed as (E)-8-ethynyl-6-(pyridin-2-yl)-4H-benzo[f]imidazo[1,5-a][1,4]diazepine-3-carboxylic acid formation at 10 mg/kg, po measured after 120 mins by LC-MS/MS analysis; assay type: ADME, organism-based; details: in vivo, 2 h; procedure, shortened: as §4
[13] = Total plasma concentration in Sprague-Dawley rat at 10 mg/kg, po measured after 30 mins by LC-MS/MS analysis; assay type: ADME, organism-based; procedure, shortened: as §4
[14] = Total plasma concentration in Sprague-Dawley rat at 10 mg/kg, po measured after 15 mins by LC-MS/MS analysis; assay type: ADME, organism-based; procedure, shortened: as §4

Row | SMILES | Stability (Liver [1]) | Stability (Liver [2]) | Activity (Mus musculus [3]) | EC50 [4] | Activity (Mus musculus [5]) | Activity (Mus musculus [6]) | EC50 [7] | Stability (Liver [8]) | CC50 at 18 h [9] | concentration at 2 h [10] | concentration at 1 h [11] | concentration at 2 h [12] | Drug metabolism (Brain) | concentration at 0.5 h [13] | concentration at 0.25 h [14]
1 | C#Cc1ccc2c(c1)C(c1ccccc1)=NCc1c(-c3cnco3)ncn1-2 | 74% | 72% | Toxic | 0.321 µM | Active | Toxic | > 20 µM | 73% | 66.8 µM |  |  |  |  |  | 
2 | C#Cc1ccc2c(c1)C(c1ccccn1)=NCc1c(C(=O)O)ncn1-2 | 96% | 99% | Toxic | 0.47 µM |  |  | > 20 µM | 93% |  | < 12.2 nM | 161 nM | 37.5 nM | < 12.2 nM | 293 nM | 248 nM
3 | C#Cc1ccc2c(c1)C(c1ccccc1)=NCc1c(C(=O)OCC)ncn1-2 | 35% | 36% | Toxic |  |  |  |  | 6.3% |  |  |  |  |  |  | 
4 | C#Cc1ccc2c(c1)C(c1ccccc1F)=NCc1c(C(=O)OCC)ncn1-2 | 6.1% | 0.5% | Toxic | 0.029 µM |  |  | > 20 µM | 6.1% |  |  |  |  |  |  | 
5 | C#Cc1ccc2c(c1)C(c1ccccc1F)=NCc1c(-c3cnco3)ncn1-2 | 78% | 68% | Toxic | 0.011 µM | Active | Non-Toxic | > 20 µM | 78% | 61.5 µM |  |  |  |  |  | 
6 | [2H]C([2H])(C)OC(=O)c1ncn2c1CN=C(c1ccccn1)c1cc(C#C)ccc1-2 | 95% | 77% | Toxic |  |  |  |  | 63% |  | < 12.2 nM | < 12.2 nM | < 12.2 nM | < 12.2 nM | < 12.2 nM | < 12.2 nM
7 | C#Cc1ccc2c(c1)C(c1ccccn1)=NCc1c(-c3nc(C)no3)ncn1-2 | 81% | 93% | Toxic | 5.15 µM | Active | Non-Toxic | > 20 µM | 85% | > 100 µM |  |  |  |  |  | 
